From ChEMBL document CHEMBL5321249, “Appraisal of Fungus-Derived Xanthoquinodins as Broad-Spectrum Anti-Infectives Targeting Phylogenetically Diverse Human Pathogens” (J Nat Prod, 2023)

Key:
Trichomonas vaginalis = test: Antiparasitic activity against Trichomonas vaginalis Donne PRA-98 incubated for 17 hrs by glutaraldehyde/propidium iodide/acridine orange staining based high-content imaging analysis; type: functional, organism-based; details: Donne PRA-98, 17 h
Mycoplasma genitalium = test: Antibacterial activity against Mycoplasma genitalium G37 assessed as bacterial growth inhibition incubated for 6 to 7 days by microbroth dilution assay; type: functional, organism-based; details: Mycoplasmoides genitalium
In short: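 M. genitalium G37 from frozen stock grown 2 days in SP-4 broth at 37 °C, 5% CO2, to log phase; 0.45 μm-filtered, diluted 1:200 in SP-4 with 7.5% FBS, ~10^4 CFU per well with 2-fold serial compound dilutions in triplicate.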

[1] = Cytotoxicity against human HepG2 cells incubated for 48 hrs by MTS based assay; type: toxicity, cell-based
Plasmodium falciparum = test: Antimalarial activity against asynchronous Plasmodium falciparum Dd2 infected in human A+ erythrocytes incubated for 72 hrs by SYBR Green I dye based assay; type: functional, organism-based; details: Dd2, Erythrocyte
Cryptosporidium parvum = test: Antiparasitic activity against Nanoluciferase-tagged Cryptosporidium parvum infected in human HCT-8 cells assessed as inhibition of parasite growth incubated for 48 hrs by NanoGlo luciferase reagent based assay; type: functional, organism-based; details: HCT-8, 48 h
In short: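 HCT-8 cells grown 48 h to 50–75% confluence; calf-propagated oocysts activated 15 min in 10% bleach at room temperature, DPBS-washed, 5 × 10^3 per well in RPMI-1640 with 10% heat-inactivated FBS and penicillin-streptomycin plus graded compound, 48 h at 37 °C, 5% CO2. Lysed monolayers read with Nano-Glo; growth relative to infected untreated wells, no-parasite background; variable-slope sigmoidal EC50.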

[2] = Selectivity index, ratio of EC50 for cytotoxicity against human HepG2 cells to EC50 for antimalarial activity against asynchronous Plasmodium falciparum Dd2 infected in human A+ erythrocytes; type: toxicity, cell-based; details: read-out: Ratio EC50
In short: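 SI is HepG2 EC50 over P. falciparum Dd2 EC50. Asynchronous-stage parasites were assayed by SYBR Green I fluorescence with chloroquine-treated and untreated controls, and EC50 came from dose–response fits. HepG2 cytotoxicity used an MTS absorbance assay in triplicate up to 25 μM, with a 5% Triton X-100 zero-viability control and a no-treatment control.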

[3] = Selectivity index, ratio of EC50 for cytotoxicity against human HepG2 cells to EC50 for antiparasitic activity against Trichomonas vaginalis Donne PRA-98; type: toxicity, cell-based; details: read-out: Ratio EC50
In short: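 Trichomonads (4 × 10^4 per well) under microaerophilic conditions were treated with compound at no more than 0.5% DMSO for 17 h. Cells were then fixed with glutaraldehyde, propidium iodide and acridine orange, shaken, incubated 3 h at 37 °C, and counted by high-content imaging.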

[4] = Selectivity index, ratio of EC50 for cytotoxicity against human HepG2 cells to EC50 for antibacterial activity against Mycoplasma genitalium G37; type: cell-based; details: read-out: Ratio EC50
In short: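 SI is HepG2 EC50 over M. genitalium G37 EC50. G37 (~10^4 CFU/well) was grown in SP-4 broth with 7.5% FBS against 2-fold serial dilutions in triplicate for 6–7 days at 37 °C, 5% CO2. Genomes were quantified by 16S rRNA qPCR against untreated wells. HepG2 cytotoxicity used an MTS assay in triplicate, maximum 25 μM, with Triton X-100-lysed and untreated controls.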

[5] = Selectivity index, ratio of EC50 for cytotoxicity against human HepG2 cells to EC50 for antiparasitic activity against Nanoluciferase-tagged Cryptosporidium parvum infected in human HCT-8 cells assessed as inhibition of parasite growth; type: toxicity, cell-based; details: read-out: Ratio EC50
In short: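 For the parasite, 5 × 10^3 bleach-activated Nanoluciferase-tagged oocysts per well infected HCT-8 monolayers at 50–75% confluence in RPMI-1640 with 10% FBS. They were incubated 48 h at 37 °C, 5% CO2, then lysed for luminescence. Growth was expressed as percent of infected untreated wells and fitted by variable-slope sigmoidal dose–response.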

Row | SMILES | EC50 (Trichomonas vaginalis) [µM] | EC50 (Mycoplasma genitalium) [µM] | EC50 at 48 h [1] [µM] | EC50 (Plasmodium falciparum) [µM] | EC50 (Cryptosporidium parvum) [µM] | selectivity ratio [2] | selectivity ratio [3] | selectivity ratio [4] | selectivity ratio [5]
1 | COC(=O)[C@@]12Oc3cc4c(c(O)c3C(=O)[C@]1(O)C(=O)CC[C@@H]2O)[C@@H]1C=C[C@@]2(C4)C(=O)c3cc(C)cc(O)c3C(=O)[C@]2(O)C1=O | > 10 | > 10 | > 25 | > 5 | > 10 |  |  |  | 
2 | COC(=O)[C@@]12Oc3cc4c(c(O)c3C(=O)C1=C(O)CC[C@@H]2O)[C@@H]1C=C[C@@]2(C4)C(=O)c3cc(C)cc(O)c3C(=O)[C@]2(O)C1=O | > 10 | > 10 | > 25 | > 5 | > 10 |  |  |  | 
3 | COC(=O)[C@]1([C@@H](O)CCC(=O)O)CC(=O)c2c(cc3c(c2O)[C@@H]2C=C[C@@]4(C3)C(=O)c3cc(C)cc(O)c3C(O)=C4C2=O)O1 | > 10 | > 10 | > 25 | > 5 | > 10 |  |  |  | 
4 | COC(=O)[C@]12Oc3c(c(O)cc4c3[C@@H]3C=C[C@@]5(C4)C(=O)c4cc(C)cc(O)c4C(=O)[C@]5(O)C3=O)C(=O)C1=C(O)CC[C@@H]2O | > 10 | > 10 | > 25 | > 5 | > 10 |  |  |  | 
5 | COC(=O)[C@]1([C@@H]2CCC(=O)O2)CC(=O)c2c(O)cc(C)cc2O1 | > 10 | > 10 | > 25 | > 5 | > 40 |  |  |  | 
6 | Cc1ncc([N+](=O)[O-])n1CCO [METRONIDAZOLE] | 3.5 |  |  |  |  |  |  |  | 
7 | COC(=O)[C@@]12Oc3cc4c(c(O)c3C(=O)C1=C(O)CC[C@@H]2O)[C@@H]1C=C[C@@]2(C4)C(=O)c3cc(C)cc(O)c3C(O)=C2C1=O [XANTHOQUINODIN A1] | 3.9 | 0.13 | > 25 | 0.29 | 5.2 | > 86 | > 6.4 | > 62.5 | > 4.8
8 | COC(=O)[C@]1([C@@H]2CCC(=O)O2)CC(=O)c2c(cc3c(c2O)[C@@H]2C=C[C@@]4(C3)C(=O)c3cc(C)cc(O)c3C(O)=C4C2=O)O1 [XANTHOQUINODIN A3] | > 10 |  | > 25 | > 5 |  |  |  |  | 
9 | COC(=O)[C@]12Oc3cc4c(c(O)c3C(=O)C1=C(O)CC[C@@H]2O)[C@@H]1C=C[C@@]2(C4)C(=O)c3cc(C)cc(O)c3C(O)=C2C1=O [XANTHOQUINODIN A2] | 6.8 | 0.12 | > 25 | 0.5 | 3.5 | > 50 | > 3.7 | > 125 | > 7.1
10 | Cc1cc(O)c2c(c1)[C@@H]([C@@H]1c3cc(C)cc(O)c3C(=O)c3c(O)cc(O)cc31)c1cc(O)cc(O)c1C2=O (relative stereo) | > 10 | > 10 | 10.2 | 1.12 | > 2.4 | 9.1 |  |  | 
11 | CC[C@H]1OC(=O)[C@H](C)[C@@H](O[C@H]2C[C@@](C)(OC)[C@@H](O)[C@H](C)O2)[C@H](C)[C@@H](O[C@@H]2O[C@H](C)C[C@H](N(C)C)[C@H]2O)[C@](C)(O)C[C@@H](C)CN(C)[C@H](C)[C@@H](O)[C@]1(C)O [AZITHROMYCIN] |  | 0.0005 |  |  |  |  |  |  | 
12 | COC(=O)[C@]1([C@@H]2CCC(=O)O2)CC(=O)c2c(cc3c(c2O)[C@@H]2C=C[C@@]4(C3)C(=O)c3cc(C)cc(O)c3C(=O)[C@]4(O)C2=O)O1 | > 10 | > 10 | > 25 | > 5 | > 6 |  |  |  | 
13 | CCOc1ccc2cc(-c3nn(CC4CCN(C)CC4)c4ncnc(N)c34)ccc2c1 |  |  |  |  | 1.1 |  |  |  | 
14 | COC(=O)[C@]1([C@@H](O)CCC(=O)O)CC(=O)c2c(cc3c(c2O)[C@@H]2C=C[C@@]4(C3)C(=O)c3cc(C)cc(O)c3C(=O)[C@]4(O)C2=O)O1 | > 10 | > 10 | > 25 | > 5 | > 10 |  |  |  | 
15 | Cc1cc(O)c2c(c1)[C@@H]([C@H]1c3cc(C)cc(O)c3C(=O)c3c(O)cc(O)cc31)c1cc(O)cc(O)c1C2=O | > 10 | > 10 | 13.8 | 1.65 | > 7.2 | 8.6 |  |  | 
